In brackets after ≈: the same amount, converted by molar mass.

In data set [1] the test system is Escherichia coli. Briefly: Antimicrobial activity against Escherichia coli JM109 after 18 hrs. The class given is functional. To be noted: JM109, 18 h. In outline: (§1)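 Broth microdilution. Bacteria grown overnight in trypticase soy broth at 37 °C with shaking, then regrown to mid-log phase. 10^6 CFU/mL mixed 1:1 with peptide (100 to 0.5 μg/mL) and incubated 18 h at 37 °C. MIC taken as the lowest concentration inhibiting growth by OD600. Untreated bacteria served as control. Three experiments, each in duplicate.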

The subject of a further data set is Klebsiella pneumoniae. Briefly: Antimicrobial activity against Klebsiella pneumoniae ATCC 13383 after 18 hrs. The class given is functional. As to conditions: ATCC 13383, 18 h. In outline: as §1
Another data set relates to Staphylococcus aureus. Briefly: Antimicrobial activity against methicillin-resistant Staphylococcus aureus ATCC 33591 after 18 hrs. The format is functional. As to conditions: ATCC 33591, 18 h. In outline:
(§2)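 Broth microdilution. A colony was grown overnight in trypticase soy broth at 37 °C with shaking, then regrown to mid-log phase. 10^6 CFU/mL inoculum was mixed 1:1 with peptide dilutions (100 to 0.5 μg/mL) and incubated 18 h at 37°C. Read at OD600; MIC is the lowest concentration inhibiting growth. Three experiments, each in duplicate.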

Data set [2] concerns Staphylococcus epidermidis. Briefly: Antimicrobial activity against methicillin-resistant Staphylococcus epidermidis RP62A after 18 hrs. The class given is functional. The method in brief: as §2
The test system of the next data set is Enterococcus faecalis. Briefly: Antimicrobial activity against vancomycin-resistant Enterococcus faecalis ATCC 700802 after 18 hrs. As to conditions: ATCC 700802, 18 h. The class given is functional. The method in brief: as §2
Data set [3] is described as follows: Hemolytic activity in human RBC after 1 hr. The format is ADME, cell-based, Erythrocyte. To be noted: red blood cells (erythrocytes). The method in brief: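 Fresh human erythrocytes, PBS-washed (1000g, 10 min), as a 5% v/v suspension mixed 1:1 with two-fold compound dilutions. Incubated 1 h at 37 °C, then centrifuged. Supernatant hemoglobin read at 540 nm. PBS served as 0% lysis and 0.1% Triton X-100 as 100% lysis; % hemolysis computed relative to these.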

The nature of data set [4]: Selectivity ratio of HC50 for hemolytic activity in human RBC to MIC for methicillin-resistant Staphylococcus aureus ATCC 33591. The format is toxicity. To be noted: red blood cells (erythrocytes).
Data set [5] relates to Escherichia coli. The data set can be described thus: Bactericidal activity against Escherichia coli assessed as time required for bacterial kill at 12.5 ug/ml by time kill assay. The format is functional.
Data set [6] has as its system Escherichia coli. The data set can be described thus: Bactericidal activity against Escherichia coli assessed as time required for bacterial kill at 25 to 50 ug/ml by time kill assay. The format is functional.

One may read the MIC as the lowest concentration that inhibits growth of the organism. Higher therefore signals weaker potency. One may read the HC50 as the concentration giving 50% haemolysis. Lower therefore signals more damage to red cells. Consider `CCCCCCCCCCCCCCCC(=O)N[C@@H](CCCCN)C(=O)NCCN(C(=O)CCc1ccccc1)[C@@H](CCCCN)C(N)=O`, for which the MIC with Escherichia coli [1] was 1.5 to 3 µg/mL (≈ 2.18 to 4.37 µM); with Klebsiella pneumoniae, 6 to 12 µg/mL (≈ 8.73 to 17.5 µM); with Staphylococcus aureus, 1.5 to 3 µg/mL (≈ 2.18 to 4.37 µM); in data set [2], 3 to 6 µg/mL (≈ 4.37 to 8.73 µM); against Enterococcus faecalis, 6 to 12 µg/mL (≈ 8.73 to 17.5 µM). For the same compound, in data set [3], the HC50 at 1 h came to 31.2 µg/mL. Further, the selectivity ratio in data set [4] was 10.4.

As for `CCCCCCCCCCCCCCCC(=O)N[C@@H](CCCCN)C(=O)NCCN(C(=O)CCc1ccccc1)[C@@H](CCCCN)C(=O)NCCN(C(=O)CCc1ccccc1)[C@@H](CCCCN)C(=O)NCCN(C(=O)CCc1ccccc1)[C@@H](CCCCN)C(N)=O`, the MIC in the data set on Escherichia coli [1] was 1.5 to 3 µg/mL (≈ 1.16 to 2.32 µM); against Klebsiella pneumoniae, over 25 µg/mL; in the data set with Staphylococcus aureus, 1.5 to 3 µg/mL (≈ 1.16 to 2.32 µM); in [2], 3 to 6 µg/mL (≈ 2.32 to 4.64 µM); in the data set with Enterococcus faecalis it was 6 to 12 µg/mL (≈ 4.64 to 9.27 µM). Also, the HC50 at 1 h in [3] came out at 250 µg/mL. Moreover, in data set [4], the selectivity ratio is 83.

As to `CCCCCCCCCCCC(=O)N[C@@H](CCCCN)C(=O)NCCN(C(=O)CCc1ccccc1)[C@@H](CCCCN)C(N)=O`, the MIC (in the data set on Escherichia coli [1]; against Klebsiella pneumoniae; against Staphylococcus aureus; in data set [2]; in the data set with Enterococcus faecalis) was over 25 µg/mL throughout.

In the case of `CCCCCCCCCCCCCCCC(=O)N[C@@H](CCCCN)C(=O)NCCN(C(=O)CCCN)[C@@H](Cc1ccccc1)C(N)=O`, the MIC in the data set with Escherichia coli [1] and against Klebsiella pneumoniae was 3 µg/mL (≈ 4.55 µM) throughout. Also, in data set [3], the HC50 at 1 h stood at 125 µg/mL. For the same compound, the Time in the data set on Escherichia coli [5] stood at 120 min; in the data set on Escherichia coli [6], 60 min.

In the case of `CCCCCCCCCCCCCCCC(=O)NCCN(C(=O)CCc1ccccc1)[C@@H](CCCCN)C(N)=O`, the MIC is over 25 µg/mL in the data set with Escherichia coli [1]; over 25 µg/mL in the data set on Klebsiella pneumoniae; 25 µg/mL (≈ 44.7 µM) against Staphylococcus aureus; over 25 µg/mL in data set [2]; over 25 µg/mL in the data set on Enterococcus faecalis.

For the compound `CCCCCCCCCCCCCCCC(=O)N[C@@H](CCCCN)C(=O)NCCN(C(=O)CCc1ccccc1)[C@@H](CCCCN)C(=O)NCCN(C(=O)CCc1ccccc1)[C@@H](CCCCN)C(N)=O`, the MIC with Escherichia coli [1] is 1.5 to 3 µg/mL (≈ 1.51 to 3.03 µM); in the data set on Klebsiella pneumoniae, over 25 µg/mL; in the data set on Staphylococcus aureus it was under 3 µg/mL; in data set [2], over 25 µg/mL; with Enterococcus faecalis it was over 25 µg/mL. For the same compound, the HC50 at 1 h in [3] was 31.2 µg/mL. In addition, the selectivity ratio in [4] was 10.4.

For `CCCCCC(=O)N[C@@H](CCCCN)C(=O)NCCN(C(=O)CCc1ccccc1)[C@@H](CCCCN)C(N)=O`, the MIC (in the data set on Escherichia coli [1]; against Klebsiella pneumoniae; with Staphylococcus aureus; in data set [2]; in the data set on Enterococcus faecalis) was over 25 µg/mL each time.

For the compound `CCCCCCCCCC(=O)N[C@@H](CCCCN)C(=O)NCCN(C(=O)CCc1ccccc1)[C@@H](CCCCN)C(N)=O`, the MIC (against Escherichia coli [1]; against Klebsiella pneumoniae; with Staphylococcus aureus; in data set [2]; in the data set on Enterococcus faecalis) was over 25 µg/mL each time.

Take `CCCCCCCCCCCCCC(=O)N[C@@H](CCCCN)C(=O)NCCN(C(=O)CCc1ccccc1)[C@@H](CCCCN)C(N)=O`: the MIC with Escherichia coli [1] is 6 to 12 µg/mL (≈ 9.11 to 18.2 µM); in the data set with Klebsiella pneumoniae, over 25 µg/mL; against Staphylococcus aureus, 12 to 25 µg/mL (≈ 18.2 to 37.9 µM); in data set [2] it was over 25 µg/mL; against Enterococcus faecalis, over 25 µg/mL.

As to `CCCCCCCC(=O)N[C@@H](CCCCN)C(=O)NCCN(C(=O)CCc1ccccc1)[C@@H](CCCCN)C(N)=O`, the MIC (in the data set on Escherichia coli [1]; against Klebsiella pneumoniae; in the data set on Staphylococcus aureus; in [2]; against Enterococcus faecalis) was over 25 µg/mL throughout.

The values above are taken from ChEMBL document CHEMBL4270533, “Lipidated α/α-AA heterogeneous peptides as antimicrobial agents” (Eur J Med Chem, 2018).
